Results reported in ChEMBL document CHEMBL1125200, “Structure-activity relationships of estrogenic ligands: synthesis and evaluation of (17 alpha, 20E)- and (17 alpha, 20Z)-21-halo-19-norpregna-1,3,5(10),20-tetraene-3,17 beta-diols” (J Med Chem, 1991).

How the values were obtained:
[1] = target: T1, Estrogen receptor (Rattus norvegicus) (UniProt P06211+Q62986); assay: Relative binding affinity (RBA) for estrogen receptor of rat uterine cytosol at OC relative to Estradiol; format: protein assay
In short: (§1)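 Uterine cytosol from immature female Holtzman rats (21–25 days old), stored in liquid nitrogen. Competition assay with varying concentrations of unlabeled competitor against [³H]estradiol, incubated at 0–4 °C for 1–2 h. RBA is reported relative to estradiol (RBA = 100).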

[2] = target: T1, Estrogen receptor (Rattus norvegicus); assay: Relative binding affinity (RBA) for estrogen receptor of rat uterine cytosol at 25 degree C relative to Estradiol; format: protein assay
In short: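 Cytosol source is the uterus of immature female Holtzman rats (21–25 days old), kept in liquid nitrogen. Graded concentrations of unlabeled ligand compete with [³H]estradiol during an 18 h incubation at 25 °C. RBA is expressed against estradiol set at 100.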

[3] = target: T2, Estrogen receptor (Ovis aries) (UniProt P49885+Q9TU15); assay: Relative binding affinity (RBA) for estrogen receptor in lamb uterine cytosol at OC relative to Estradiol; format: protein assay; settings: Uterus
In short: (§2)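 Competitive estrogen receptor binding in lamb uterine cytosol, with estradiol as the standard ligand (RBA = 100). Incubation was at 0–4 °C for 1–2 h.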

[4] = target: T1, Estrogen receptor (Rattus norvegicus); assay: Relative binding affinity (RBA) for estrogen receptor in rat uterine cytosol at OC relative to Estradiol; settings: Uterus; in short: as §1
[5] = target: T2, Estrogen receptor (Ovis aries); assay: Relative binding affinity (RBA) for estrogen receptor of lamb uterine cytosol at OC relative to Estradiol; format: protein assay; in short: as §2

SMILES	relative binding affinity (RBA) [1]	RBA [2]	relative binding affinity (RBA) [3]	relative binding affinity (RBA) [4]	relative binding affinity (RBA) [5]
C[C@]12CC[C@@H]3c4ccc(O)cc4CC[C@H]3[C@@H]1CC[C@@]2(O)/C=C/I	202	776	–	–	–
C[C@]12CC[C@@H]3c4ccc(O)cc4CC[C@H]3[C@@H]1CC[C@@]2(O)/C=C\I	77	62	–	–	–
C[C@]12CC[C@@H]3c4ccc(O)cc4CC[C@H]3[C@@H]1CC[C@@]2(O)/C=C/Br	195	661	117	–	–
C[C@]12CC[C@@H]3c4ccc(O)cc4CC[C@H]3[C@@H]1CC[C@@]2(O)/C=C\Br	–	56	–	78	71
C[C@]12CC[C@@H]3c4ccc(O)cc4CC[C@H]3[C@@H]1CC[C@@]2(O)/C=C/Cl	126	199	74	–	–
C[C@]12CC[C@@H]3c4ccc(O)cc4CC[C@H]3[C@@H]1CC[C@@]2(O)/C=C\Cl	–	89	–	102	115
